In brackets after ≈: the same amount, converted by molar mass.
Assays:
[1] = system: Staphylococcus intermedius; assay: Antibacterial activity against Staphylococcus intermedius 1051997 assessed as growth inhibition incubated for 18 hrs by broth dilution method; format: functional; conditions: Staphylococcus intermedius, 1051997, 18 h
In short: (§1)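 Broth microdilution following CA-SFM recommendations. Inoculum was 10^5 CFU in Mueller-Hinton broth with two-fold serial drug dilutions. Plates were incubated 18 h at 37 °C. MIC was the lowest concentration giving complete inhibition of visible growth. Values are means, n = 3.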

[2] = system: Staphylococcus aureus; assay: Antibacterial activity against Staphylococcus aureus ATCC 25923 assessed as growth inhibition incubated for 18 hrs by broth dilution method; format: functional; conditions: ATCC 25923, 18 h; in short: as §1
[3] = system: Candida albicans; assay: Antifungal activity against Candida albicans ATCC 90028 assessed as growth inhibition incubated for 36 hrs by resazurin dye based assay; format: functional; conditions: ATCC 90028, 36 h
In short: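 Yeast was grown 3 days on YPD agar at 30 °C. Colonies were suspended and diluted in YNB broth to 2.5×10^3 CFU/mL, then added to two-fold compound dilutions (0.008–32 μg/mL final), in duplicate. Plates stood 36 h at 35 °C without shaking. Means, n = 2.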

[4] = system: Pseudomonas aeruginosa; assay: Induction of membrane depolarization in Pseudomonas aeruginosa measured after 15 mins by DiSC3(5) dye based spectrofluorometric method; format: functional, organism-based
In short: (§2)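 Bacteria were grown 24 h in MHB at 37 °C, washed in 250 mM sucrose with 5 mM MgSO4, and loaded with 3 μM DiSC3(5) for 1 h at 37 °C. Unbound dye was washed away before compound was added at varied concentrations. Fluorescence was recorded after 15 min on a spectrofluorometer, with pure 3 μM dye as the maximum. CTAB (0.01%) served as positive control.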

[5] = Hemolytic activity against Sprague-Dawley rat RBC assessed as release of hemoglobin at 50 uM incubated for 1 hr relative to control; format: ADME, cell-based, Erythrocyte; conditions: red blood cells (erythrocytes), read-out: Activity
In short: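 Fresh Sprague-Dawley rat erythrocytes were washed in saline and resuspended at 2% v/v. Cells were incubated with compound in DMSO/PBS for 1 h at 37 °C, then centrifuged at 200 g, and supernatant absorbance read at 540 nm. Results were normalised to DMSO/PBS (0%) and 0.1% Triton X-100 (100%). Single-point testing used 50 μM; HC50 came from 10-point curves. Means of three experiments.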

[6] = system: Staphylococcus aureus; assay: Induction of membrane depolarization in Staphylococcus aureus measured after 15 mins by DiSC3(5) dye based spectrofluorometric method; format: functional, organism-based; in short: as §2
[7] = system: Escherichia coli; assay: Antibacterial activity against Escherichia coli ATCC 25922 assessed as growth inhibition incubated for 18 hrs by broth dilution method; format: functional; conditions: ATCC 25922, 18 h; in short: as §1
[8] = system: Pseudomonas aeruginosa; assay: Antibacterial activity against Pseudomonas aeruginosa ATCC 27853 assessed as growth inhibition incubated for 18 hrs by broth dilution method; format: functional; conditions: ATCC 27853, 18 h; in short: as §1
[9] = system: Klebsiella pneumoniae; assay: Antibacterial activity against Klebsiella pneumoniae ATCC 700603 assessed as growth inhibition incubated for 18 hrs by resazurin dye based assay; format: functional; conditions: Klebsiella pneumoniae, 700603, 18 h
In short: (§3)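 Overnight cultures were diluted 40-fold in MHB and grown 1.5–2 h at 37 °C to mid-log phase. Cells were added at 5×10^5 CFU/mL final to two-fold compound dilutions (0.008–32 μg/mL final), in duplicate, for 18 h at 37 °C. Resazurin (0.001% final) was added for 2 h and MIC read by eye. Means, n = 2.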

[10] = system: Cryptococcus neoformans; assay: Antifungal activity against Cryptococcus neoformans ATCC 208821 assessed as growth inhibition incubated for 36 hrs by resazurin dye based assay; format: functional; conditions: ATCC 208821, 36 h
In short: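 Cryptococcus was grown 3 days on YPD agar at 30 °C, suspended, and diluted in YNB broth to 2.5×10^3 CFU/mL. Cells were exposed to 0.008–32 μg/mL compound (final), in duplicate, for 36 h at 35 °C without shaking. Resazurin (0.006% final) was added for a further 3 h. MIC was read from absorbance at OD570–600. Means, n = 2.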

[11] = system: Klebsiella aerogenes; assay: Disruption of membrane integrity in Enterobacter aerogenes EA289 assessed as increase in beta-lactamase hydrolysis by using chromogenic nitrocefin as substrate by spectrophotometry analysis; format: functional
In short: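 E. aerogenes EA289 was grown in MHB at 37 °C to OD600 0.5, washed in 20 mM potassium phosphate (pH 7.2) with 1 mM MgCl2, and readjusted to OD600 0.5. Cells were exposed to compound at 3.9–250 μM final with nitrocefin at 50 μg/mL final, at room temperature. Hydrolysis was followed as the absorbance rise at 490 nm.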

[12] = system: L6; assay: Cytotoxicity against rat L6 cells measured after 72 hrs by alamar blue assay; format: cell-based; conditions: L6, 72 h
In short: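 Rat L6 myoblasts, 4×10^4/well in RPMI 1640 with L-glutamine and 10% FBS, received seven 3-fold dilutions (90 to 0.123 μg/mL) for 72 h. Alamar Blue was added for 2 h and fluorescence read at ex 536/em 588 nm. Podophyllotoxin served as reference. Means, n = 2.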

[13] = Cytotoxicity against human HEK293 cells measured after 20 hrs by resazurin dye based fluorescence assay; format: cell-based
In short: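 HEK293 cells, 5,000/well in DMEM with 10% FBS, were exposed to compound for 20 h at 37 °C, 5% CO2. Resazurin (100 μM final) was added for 3 h, then fluorescence read at ex 560/em 590. Signal was normalised to tamoxifen (74 μg/mL, 0%) and untreated growth (100%), and CC50 came from dose-response fitting. Top dose 32 μg/mL. Means, n = 2.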

[14] = system: Acinetobacter baumannii; assay: Antibacterial activity against Acinetobacter baumannii ATCC 19606 assessed as growth inhibition incubated for 18 hrs by resazurin dye based assay; format: functional; conditions: ATCC 19606 = CIP 70.34 = JCM 6841, 18 h; in short: as §3
[15] = system: Pseudomonas aeruginosa; assay: Disruption of membrane integrity in Pseudomonas aeruginosa PAO1 assessed as increase in extracellular ATP level by luciferin-luciferase reagent based luminescence assay; format: functional, organism-based
In short: (§4)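 Growing bacteria (P. aeruginosa PAO1 or S. aureus) in MHB at 37 °C were mixed 9:1 with compound, at 4× MIC, and vortexed for 1 s. Luciferin-luciferase reagent was added immediately and luminescence read for 5 s. ATP was quantified by internal standard addition. Squalamine served as positive control.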

[16] = system: Staphylococcus aureus; assay: Disruption of membrane integrity in Staphylococcus aureus assessed as increase in extracellular ATP level by luciferin-luciferase reagent based luminescence assay; format: functional, organism-based; in short: as §4
[17] = system: Pseudomonas aeruginosa; assay: Potentiation of doxycycline-induced antibacterial activity against Pseudomonas aeruginosa ATCC 27853 assessed as concentration required to restore 2 ug/ml doxycycline activity measured after 18 hrs; format: functional
In short: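 Inoculum was 5×10^5 CFU in MHB with two-fold serial dilutions of adjuvant plus fixed doxycycline at 2 μg/mL. […] Repeated independently in triplicate.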

[18] = system: Acinetobacter baumannii; assay: Antibacterial activity against Acinetobacter baumannii AYE assessed as growth inhibition; format: functional
[19] = system: Klebsiella pneumoniae; assay: Antibacterial activity against Klebsiella pneumoniae ATCC 13443 assessed as growth inhibition; format: functional

Row | SMILES | MIC [1] | MIC [2] | MIC [3] | Activity [4] | hemolysis at 1 h, 50 µM [5] | Activity [6] | MIC [7] | MIC [8] | MIC [9] | MIC [10] | Activity [11] | IC50 [12] | CC50 at 20 h [13] | MIC [14] | Activity [15] | Activity [16] | Activity [17] | MIC [18] | MIC [19]
1 | O=C(NCCCNCCCCNCCCNC(=O)C(=O)c1c[nH]c2c(F)cccc12)C(=O)c1c[nH]c2c(F)cccc12.O=C(O)C(F)(F)F.O=C(O)C(F)(F)F | > 200 µM | 25 µM | > 39.6 µM | Dose-dependent effect | 8.4% | Dose-dependent effect | 200 µM | 200 µM | > 39.6 µM | 4.9 µM | Dose-dependent effect | 38.7 µM | 18.7 µM | > 39.6 µM | Dose-dependent effect | Dose-dependent effect | 3.125 µM | – | –
2 | O=C(N[C@H](CO)[C@H](O)c1ccc([N+](=O)[O-])cc1)C(Cl)Cl [CHLORAMPHENICOL] | 3 to 6 µM (≈ 0.969 to 1.94 µg/mL) | 1.5 to 3 µM (≈ 0.485 to 0.969 µg/mL) | – | – | – | – | > 200 µM | > 200 µM | – | – | – | – | – | – | – | – | – | > 200 µM | 50 µM (≈ 16.2 µg/mL)
3 | COC(=O)c1cccc2c(C(=O)C(=O)NCCCNCCCCNCCCNC(=O)C(=O)c3c[nH]c4c(C(=O)OC)cccc34)c[nH]c12.O=C(O)C(F)(F)F.O=C(O)C(F)(F)F | > 200 µM | 25 µM | > 36 µM | – | 15% | – | 200 µM | 200 µM | > 36 µM | 9 µM | – | 34.4 µM | 3.78 µM | > 36 µM | – | – | 6.25 µM | – | –
4 | Cc1ccc2[nH]cc(C(=O)C(=O)NCCCNCCCCNCCCNC(=O)C(=O)c3c[nH]c4ccc(C)cc34)c2c1.O=C(O)C(F)(F)F.O=C(O)C(F)(F)F | > 200 µM | 25 µM | > 40 µM | – | 0.3% | – | 200 µM | 100 µM | > 40 µM | 10 µM | – | 63.8 µM | > 40 µM | > 40 µM | – | – | 6.25 µM | – | –
5 | COc1ccc2c(C(=O)C(=O)NCCCNCCCCNCCCNC(=O)C(=O)c3c[nH]c4cc(OC)ccc34)c[nH]c2c1 | > 100 µM | > 100 µM | > 38.4 µM | – | 0% | – | > 100 µM | > 100 µM | > 38.4 µM | 19.2 µM (≈ 11.6 µg/mL) | – | 54 µM | > 38.4 µM | > 38.4 µM | – | – | 50 µM | – | –
